TDP2 inh: human TDP2 enzyme inhibitors, primary screen, biochemical, epi absorbance, recombinant enzyme; Tyrosyl-DNA phosphodiesterase 2 (Homo sapiens), O95551; T5PNP hydrolysis, p-nitrophenol absorbance 415 nm; inhibition, % at 12.8 µM; 370,000 tested, 0.34% active; AID 720702, 2013;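 active = inhibition above the mean of all tested compounds plus 3 SD, set per campaign, cut at about 25% in these data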
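Test system: Human TDP2 enzyme | Reagent: 5 mM T5PNP | Compound dosing: 12.8 µM single point, 1% DMSO | Incubation: Enzyme reaction with compound for 2 h at 37 °C | Technique: p-Nitrophenol epi absorbance | Read-out: % inhibition relative to enzyme-containing and enzyme-free wells | Benchmarks: High control without enzyme, low control DMSO plus TDP2 | Replicates: Singlicate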
GSTO1 inh: inhibitors of recombinant GSTO1, primary screen, counter-screen for RBBP9 inhibitor project, biochemical, fluorescence polarization | Glutathione S-transferase omega-1 (Homo sapiens), P78417 | activity-based probe fluorescence polarization | inhibition, % at 5.96 µM | 300,000 tested, 1.1% active | AID 1974, 2009;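 active = inhibition above the campaign mean inhibition plus 3 SD, cut at about 35% in these data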
Target sequence (P78417 whole entry, looked up): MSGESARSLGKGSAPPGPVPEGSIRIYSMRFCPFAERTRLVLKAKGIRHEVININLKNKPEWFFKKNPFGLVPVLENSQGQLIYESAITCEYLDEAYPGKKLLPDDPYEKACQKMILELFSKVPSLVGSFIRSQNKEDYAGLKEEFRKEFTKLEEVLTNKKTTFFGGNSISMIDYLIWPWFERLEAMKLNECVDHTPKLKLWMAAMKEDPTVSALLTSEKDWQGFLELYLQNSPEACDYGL
PAD4 inh: human PAD4 inhibitors, primary screen, biochemical, fluorescence polarization, 1536-well format; Protein-arginine deiminase type-4 (Homo sapiens), Q9UM07; recombinant PAD4, RCA probe fluorescence polarization; inhibition, % at 6.36 µM; 330,000 tested, 0.41% active;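 active = percent inhibition above a cutoff equal to the mean of all tested compounds plus 3 SD, cut at about 15% in these data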
CTSL1 counter: Fasciola hepatica cathepsin L1 inhibitors, primary screen, counter-screen for PFM18AAP inhibitor project, biochemical, QFRET, fluorogenic peptide substrate. recombinant F. hepatica cathepsin L1, Z-Leu-Arg-MCA fluorescence. inhibition, % at 5.96 µM. 300,000 tested, 0.49% active;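 active = inhibition above the mean of all tested compounds plus 3 SD, set per screening campaign, cut at about 17% in these data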
PAD4 FP conf: human PAD4 inhibitors, confirmation, biochemical, fluorescence polarization; shares compounds with PAD4 inh; recombinant PAD4, RCA probe fluorescence polarization; inhibition, % at 6.36 µM; 1,200 tested, 28% active; AID 488796, 2010;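 active = mean inhibition across replicates above the hit cutoff set by the earlier primary screen, cut at about 15% in these data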;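 also: inhibitors block active-site labeling by the probe so polarization falls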
TDP2 inh conf: human TDP2 enzyme inhibitors, retest, confirmation, biochemical, epi absorbance, recombinant enzyme | shares compounds with TDP2 inh | 1,100 tested, 22% active | absorbance read-out | inhibition, % at 12.8 µM; in the data active = inhibition above about 25%
Each line names hits and unclear results; the compound was inactive in the other large screens (follow-up assays come after a bar, where shown). Hits are enriched below; roughly 1.4% of the tested compounds scored in any of these assays.

CC1=NN(c2ccccc2)C(=O)C1/C=C1\C(=O)NC(=O)N(c2cc(C)cc(C)c2)C1=O (centres undefined)	GSTO1 inh 36, PAD4 inh 26 | PAD4 FP conf inactive
O=C(NCCN1CCC2(CC1)C(=O)NCN2c1ccccc1)c1ccc(F)c(F)c1	none (no result: GSTO1 inh, PAD4 inh, CTSL1 counter)
C=CCn1c(O)c(C=Nc2ccc(N(CC)CC)cc2)c(=O)[nH]c1=O	PAD4 inh 28 | PAD4 FP conf inactive
CN1C(=O)C(=Cc2ccccc2Oc2ccc(Cl)c(F)c2)C(=O)N(C)C1=O	TDP2 inh 25 | TDP2 inh conf inactive
CCC(=O)c1ccc(OCC(=O)N2CCN(CC(=O)Nc3ccccc3C(F)(F)F)CC2)cc1	none (no result: GSTO1 inh, CTSL1 counter)
O=P(C(Cl)Cl)(N1CCOCC1)N1CCOCC1	TDP2 inh 30 | TDP2 inh conf inactive
CCC(C)NC(=O)c1c(N)n(CCCOC)c2nc3ccccc3nc12 (centres undefined)	TDP2 inh 67, GSTO1 inh 61 | TDP2 inh conf inactive
CCc1cccc(CC)c1N(COC)C(=O)CCl	none (no result: GSTO1 inh, PAD4 inh, CTSL1 counter)
Cc1cc(OCC(=O)NCc2ccncc2)c2c3c(c(=O)oc2c1)CCC3	TDP2 inh 26 | TDP2 inh conf inactive
O=[N+]([O-])c1ccccc1CNCCc1c[nH]c2ccccc12	TDP2 inh 25 | TDP2 inh conf inactive
O=S1(=O)N(CCN2CC=C(c3c[nH]c4cc(F)ccc34)CC2)c2cccc3c2N1CCC3	none
COc1ccccc1CN1CCN(C(=O)COc2ccc3ccccc3c2)CC1	TDP2 inh 25 | TDP2 inh conf inactive
Cc1ccccc1NC(=O)Cc1nc(COC(=O)Cc2ccccc2)cs1	PAD4 inh 47 (no result: GSTO1 inh, CTSL1 counter) | PAD4 FP conf inactive
CN1CCN(c2ccc(N)cc2)CC1	none
CCN1CCN(c2ccc(N)cc2)CC1	TDP2 inh 32 | TDP2 inh conf inactive
CCOC(=O)C1=C(N)OC2=C(C(=O)CCC2)[C@]12C(=O)N(CC(N)=O)c1ccccc12	none
CCOc1ccc(Cc2c(O)[nH]c(=O)[nH]c2=O)cc1	none
O=CC(Cl)P(=O)(N1CCCCC1)N1CCCCC1 (centres undefined)	none
COC(=O)C1=C(c2c(C)noc2C)C[C@@H]2CC[C@H]1N2C(=O)NCc1ccc(C(F)(F)F)cc1	none (no result: GSTO1 inh, CTSL1 counter)
CN1C(=O)NC(=O)/C(=C/c2ccc([N+](=O)[O-])s2)C1=O	TDP2 inh 25 | TDP2 inh conf inactive
Cn1c(O)c(/C=N/N2CCOCC2)c(=O)[nH]c1=S	none (no result: TDP2 inh)
COC(=O)C1=C(c2ccc(F)cc2F)C[C@@H]2CC[C@H]1N2C(=O)N1CCCCC1	none (no result: GSTO1 inh, CTSL1 counter)
COCCCn1c(N)c(C(=O)Nc2sc3c(c2C(=O)OC)CCCC3)c2nc3ccccc3nc21	TDP2 inh 35 | TDP2 inh conf inactive
CCCCn1c(NC(=O)c2ccc(Br)o2)c(C(=O)OCC)c2nc3ccccc3nc21	TDP2 inh 65, GSTO1 inh 90, PAD4 inh 72 | TDP2 inh conf 73
O=C1NC(=O)C(=CCc2ccccc2)C(=O)N1	none (no result: GSTO1 inh, PAD4 inh, CTSL1 counter)
